Published values gathered from unrelated publications.
Lines come from different studies, so protocols differ.
Melanocortin receptor 3: Melanocortin receptor 3 (Mus musculus, UniProt P33033)
Grm8: Metabotropic glutamate receptor 8 (Grm8, Rattus norvegicus, UniProt P70579)
TLR7: Toll-like receptor 7 (TLR7, Homo sapiens, UniProt Q9NYK1)
CHRM1: Muscarinic acetylcholine receptor M1 (CHRM1, Homo sapiens, UniProt P11229)

Structure (SMILES)	target	observed	mode	setting	EC50 [µM]
CCNC(=O)C1OC(n2cnc3c(N)nc(NN=CC4CCC=CO4)nc32)C(O)C1O (centres unmarked)	Adenosine receptor A2b (ADORA2B, Homo sapiens, UniProt P29275)	GTPγS binding	agonist	cell membranes	31
CC[C@@H]1SC2(CCN(C)CC2)NC1=O	Muscarinic acetylcholine receptor M4 (Rattus norvegicus, UniProt P08485)	calcium signal	agonist		> 50
CSCC[C@H](NC(=O)[C@@H](NC(=O)[C@@H](N)Cc1ccc(O)cc1)C(C)C)C(=O)NCC(=O)N[C@@H](Cc1c[nH]cn1)C(=O)N[C@@H](Cc1ccccc1)C(=O)N[C@@H](CCCNC(=N)N)C(=O)N[C@@H](Cc1c[nH]c2ccccc12)C(=O)O	Melanocortin receptor 3	reporter gene	agonist		2.8
N[C@@H](CCC(=O)O)C(=O)O	Grm8	ion flux	agonist		6.3
CC(=O)c1cc([N+](=O)[O-])c(Sc2cccc(Cl)c2Cl)s1	Collagenase 3 (MMP13, Homo sapiens, UniProt P45452)	enzyme activity	inhibitor		> 50
CSCC[C@H](N)C(=O)NCC(=O)N[C@@H](Cc1c[nH]cn1)C(=O)N[C@@H](Cc1ccccc1)C(=O)N[C@@H](CCCNC(=N)N)C(=O)N[C@@H](Cc1c[nH]c2ccccc12)C(=O)O	Melanocortin receptor 3	reporter gene	agonist		22.4
CCCCOc1nc(N)c2[nH]c(=O)n(CCN3CCNCC3)c2n1	TLR7	reporter gene	agonist		10
CCn1c(-c2nc3ccc(C(=O)N4CCCC(N)C4)cc3n2C)cc2ccccc21 (centres unmarked)	CHRM1	calcium signal	agonist		15.8
C[C@]12CCC3=C4CCC(=O)C=C4CC[C@H]3[C@@H]1CC[C@@]2(O)CC#N	Progesterone receptor (PGR, Homo sapiens, UniProt P06401)	reporter gene	agonist		0.0036
CCCC[C@H](NC(=O)[C@@H](NC(=O)[C@@H](N)Cc1ccc(O)cc1)C(C)C)C(=O)NCC(=O)N[C@@H](Cc1c[nH]cn1)C(=O)N[C@@H](Cc1ccccc1)C(=O)N[C@@H](CCCN=C(N)N)C(=O)N[C@@H](Cc1c[nH]c2ccccc12)C(=O)N[C@@H](CC(=O)O)C(=O)N[C@@H](CCCN=C(N)N)C(=O)N[C@@H](Cc1ccccc1)C(=O)NCC(=O)O	Melanocortin receptor 3	reporter gene	agonist		0.068
CCCCOc1nc(N)c2[nH]c(=O)n(C3CNC3)c2n1	TLR7	reporter gene	agonist		286
CCn1c(-c2nc3cc(C(=O)N4CCC[C@@H](N)C4)cc(OC)c3n2C)cc2cccnc21	CHRM1	calcium signal	agonist		7.94
COC(=O)c1ccc(-n2c(C)cc(C(=O)CSc3ccc(NC(C)=O)cc3)c2C)cc1	Grm8	calcium signal	positive allosteric modulator		0.851
CCCC[C@H](NC(=O)[C@@H](NC(=O)[C@@H](N)Cc1ccc(O)cc1)C(C)C)C(=O)NCC(=O)N[C@@H](Cc1c[nH]cn1)C(=O)N[C@@H](Cc1ccccc1)C(=O)N[C@@H](CCCNC(=N)N)C(=O)N[C@H](Cc1c[nH]c2ccccc12)C(=O)N[C@@H](CC(=O)O)C(=O)N[C@@H](CCCNC(=N)N)C(=O)N[C@@H](Cc1ccccc1)C(=O)NCC(=O)O	Melanocortin receptor 3	reporter gene	agonist		0.04
